Data set [1] relates to HepG2. As to the kind of experiment: Intracellular ROS assay. To be noted: for change of intracellular ROS in words: HepG2, vs untreated control, 10 and 1 μM; for activity at 1 µM / activity at 10 µM: Homo sapiens, HepG2, read-out: Intracellular ROS, percentage compared to the untreated control cells (ROS/SRB). The class given is cell-based. In outline: (§1)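 Cells seeded at 20000/well and grown 24 h at 37 °C, 10% CO2, then treated with test compound at 10 and 1 μM in serum-free medium. NAC and doxorubicin served as controls. After a PBS wash, cells were loaded with 20 μM DCFH-DA for 30 min, washed, and held 1 h in phenol red-free DMEM. Fluorescence read at ex 485/em 535 nm and normalized to SRB in the same well. Reported as % of untreated control, n ≥ 3, two-tailed t-test with unequal variances.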

The test system of data set [2] is HT‐29. As to the kind of experiment: Cell growth inhibition, protein content. The class given is cell-based. The note with it: Homo sapiens, HT-29, 72 h, read-out: IC50 SRB. In a few lines:
(§2)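 Cell lines from ATCC, grown in DMEM+glutamax with 1% NEAA, 1% P/S and 10% FBS at 37 °C, 10% CO2. Seeded at 20000 cells/well for 24 h, then exposed to test compound (25 mM DMSO stock) for three days. Fixed with cold TCA for 1 h at 4 °C, stained 30 min with 0.4% SRB in 1% acetic acid, dissolved in 10 mM Tris, A490. Triplicate; IC50 given as mean ± SD combined with MTT data (n ≥ 3).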

The test system of data set [3] is HepG2, HT‐29, Caco‐2 and EA.hy926. As to the kind of experiment: Antiproliferative activity, MTT and SRB assays taken together. In kind it is cell-based.
Data set [4] in a line: Chemical antioxidant capacity, FRAP assay.
The test system of data set [5] is HT‐29. As to the kind of experiment: Intracellular ROS assay. In kind it is cell-based. The note with it: for activity at 1 µM / activity at 10 µM: Homo sapiens, HT-29, read-out: Intracellular ROS, percentage compared to the untreated control cells (ROS/SRB). In a few lines: as §1
Data set [6] has as its system EA.hy926. As to the kind of experiment: Cell growth inhibition, protein content. In kind it is cell-based. The note with it: Homo sapiens, EA.hy 926, 72 h, read-out: IC50 SRB. In a few lines:
as §2

Data set [7] has as its system HT‐29. Kind of data set: Cytotoxicity, mitochondrial activity. In kind it is cell-based. The note with it: Homo sapiens, HT-29, 72 h, read-out: IC50 MTT. In outline:
(§3)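 Seeded at 20000 cells/well in DMEM and grown 24 h at 37 °C, 10% CO2. Medium was then replaced with serum-free medium holding test compound (25 mM DMSO stock) at various concentrations for 72 h, in triplicate; doxorubicin was the positive control. MTT (5 mg/mL stock in PBS) added for 2 h, formazan dissolved in DMSO, A570. IC50 derived from % surviving cells, reported as mean ± SD combined with SRB data.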

The subject of data set [8] is HepG2. Kind of data set: Cell growth inhibition, protein content. To be noted: Homo sapiens, HepG2, 72 h, read-out: IC50 SRB. The class given is cell-based. In outline: as §2
Data set [9] concerns Caco‐2. As to the kind of experiment: Intracellular ROS assay. The note with it: for activity at 1 µM / activity at 10 µM: Homo sapiens, Caco-2, read-out: Intracellular ROS, percentage compared to the untreated control cells (ROS/SRB). In kind it is cell-based. In a few lines: as §1
Data set [10] deals with HepG2. Kind of data set: Cytotoxicity, mitochondrial activity. The class given is cell-based. The note with it: Homo sapiens, HepG2, 72 h, read-out: IC50 MTT. In a few lines: as §3
Data set [11] has as its system Caco‐2. Kind of data set: Cell growth inhibition, protein content. The class given is cell-based. To be noted: Homo sapiens, Caco-2, 72 h, read-out: IC50 SRB. In a few lines: as §2
Data set [12] can be described thus: Water solubility, shake flask method, 0.1 M phosphate buffer pH 6.8. In kind it is physicochemical. To be noted: 37 °C, pH 6.8, aqueous buffer, thermodynamic from solid.
Data set [13] relates to EA.hy926. Kind of data set: Intracellular ROS assay. In kind it is cell-based. The note with it: for activity at 1 µM / activity at 10 µM: Homo sapiens, EA.hy 926, read-out: Intracellular ROS, percentage compared to the untreated control cells (ROS/SRB). In outline:
as §1

Data set [14] concerns Caco‐2. As to the kind of experiment: Cytotoxicity, mitochondrial activity. In kind it is cell-based. The note with it: Homo sapiens, Caco-2, 72 h, read-out: IC50 MTT. In outline:
as §3

For data set [15], the system named is EA.hy926. As to the kind of experiment: Cytotoxicity, mitochondrial activity. In kind it is cell-based. The note with it: Homo sapiens, EA.hy 926, 72 h, read-out: IC50 MTT. In a few lines: as §3
A further data set concerns CHO‐K1. Kind of data set: Intracellular ROS assay. In kind it is cell-based, Chinese hamster. To be noted: CHO‐K1, vs untreated control, 10 and 1 μM. In outline:
as §1

In brackets after ≈: the same amount, converted by molar mass. A value given as a limit tells only on which side of the number the result lay.

Regarding `COc1cc(/C=C/C(=O)/C=C(O)/C=C/c2ccncc2)ccc1O` [3 c, (1E,4Z,6E)‐5‐Hydroxy‐1‐(4‐hydroxy‐3‐methoxyphenyl)‐7‐(pyridin‐4‐yl)hepta‐1,4,6‐triene‐3‐one], the “change of intracellular ROS in words” value in the data set on HepG2 [1] is “significantly increased ROS production”. Besides, the activity at 1 µM was found to be 104 ± 13.1% with HepG2 [1], 93.4 ± 6.4% with HT‐29 [5], 89.8 ± 3.6% with Caco‐2 [9] and 100 ± 6.9% in the data set on EA.hy926 [13]. Moreover, the activity at 10 µM stood at 128 ± 4.4% with HepG2 [1], 99.8 ± 11.4% with HT‐29 [5], 99.7 ± 1% in the data set with Caco‐2 [9] and 95.7 ± 3.5% in the data set on EA.hy926 [13]. In addition, the concentration for half-maximal inhibition (IC50) was 48.8 ± 1.8 µM in the data set with HT‐29 [2]; 3.7 ± 0.2 µM in the data set with EA.hy926 [6]; 4.9 ± 0.3 µM in the data set on HT‐29 [7]; 9.8 ± 0.6 µM in the data set on HepG2 [8]; 3.2 ± 0.8 µM in the data set with HepG2 [10]; 12 ± 0.7 µM in the data set on Caco‐2 [11]. The concentration for half-maximal inhibition (IC50) worked out at 7.1 ± 0.4 µM in the data set with Caco‐2 [14] and 6.1 ± 0.1 µM with EA.hy926 [15]. Also, the “antiproliferative activity / cell growth inhibition in words” value in [3] is on record as “comparable activity to the commercial doxorubicin drug”. In data set [4], the “FRAP (Trolox equivalent per μM)” value is recorded as 0.56 Trolox equivalent per μM. For the same compound, in data set [4], the “FRAP (curcumin equivalent per μM)” value is on record as 0.54 curcumin equivalent per μM. For the same compound, the “antioxidant activity in words, FRAP” value in data set [4] is on record as “comparable to ascorbic acid”. In data set [12], this compound returned a solubility at 90 min of 9 ± 0.6 µM (≈ 2.91 µg/mL). Besides, the solubility at 24 h in data set [12] amounted to 12.8 ± 1.1 µM (≈ 4.14 µg/mL).
Take `C(=C\c1c[nH]c2ccccc12)/c1cc(/C=C/c2cccs2)[nH]n1` [4 d, 3‐{(E)‐2‐[5‐((E)‐2‐(thiophen‐2‐yl)vinyl)‐1H‐pyrazol‐3‐yl]vinyl}‐1H‐indole]: the “change of intracellular ROS in words” value was “significantly increased ROS production” in the data set on HepG2 [1]; “higher ROS signal” in the data set on HT‐29 [5] (HT‐29, vs untreated control, 10 and 1 μM); “significantly increased ROS production” with Caco‐2 [9] (Caco‐2, vs untreated control, 10 and 1 μM); “significantly increased ROS production” with EA.hy926 [13] (EA.hy926, vs untreated control, 10 and 1 μM); “significantly increased ROS” in the data set with CHO‐K1. The activity at 10 µM in the data set with HepG2 [1] amounted to 985 ± 78.2%; in the data set on HT‐29 [5], 384 ± 47.5%; in the data set on Caco‐2 [9] it was 382 ± 62.6%; in the data set with EA.hy926 [13] it was 402 ± 23.4%. In addition, the IC50 in the data set on HT‐29 [2] came to 9.7 ± 0.5 µM; in the data set with EA.hy926 [6] it was 9.5 ± 0.4 µM; with HT‐29 [7] it was 4.2 ± 0.4 µM; in the data set with HepG2 [8], 49.5 ± 2.1 µM; with HepG2 [10], 34.9 ± 0.8 µM; with Caco‐2 [11] it was 21.1 ± 0.3 µM. Further, the IC50 with Caco‐2 [14] turned out to be 19.6 ± 4 µM; with EA.hy926 [15], 6 ± 0.9 µM. Further, in data set [4], the “FRAP (Trolox equivalent per μM)” value is recorded as 0.33 Trolox equivalent per μM. Besides, the “FRAP (curcumin equivalent per μM)” value in [4] was 0.32 curcumin equivalent per μM. The activity at 1 µM in the data set with HT‐29 [5] worked out at 463 ± 42.7%; in the data set on Caco‐2 [9] it was 458 ± 97.5%; with EA.hy926 [13], 483.9 ± 1.4%. Further, in data set [12], the solubility at 90 min worked out at 13.7 ± 0.5 µM (≈ 4.35 µg/mL). The same compound gave a solubility at 24 h in data set [12] of 11.7 ± 2.3 µM (≈ 3.71 µg/mL).
Take `COc1cc(/C=C/c2cc(/C=C/c3cccc4cnccc34)[nH]n2)ccc1O` [4 c, 2‐Methoxy‐4‐{(E)‐2‐[5‐((E)‐2‐(isoquinolin‐5‐yl)vinyl)‐1H‐pyrazol‐3‐yl]vinyl}phenol]: in the data set with HepG2 [1], the “change of intracellular ROS in words” value was “significantly decreased ROS signal”. Also, the activity at 1 µM in the data set on HepG2 [1] was found to be 74.7 ± 2.9%; in the data set with HT‐29 [5], 94.4 ± 3.4%; with Caco‐2 [9] it was 108 ± 18.6%; in the data set with EA.hy926 [13], 89.9 ± 2.5%. Besides, the activity at 10 µM in the data set on HepG2 [1] came out at 88 ± 10.6%; with HT‐29 [5] it was 86.4 ± 8.2%; in the data set on Caco‐2 [9] it was 102 ± 17.3%; in the data set with EA.hy926 [13], 99.2 ± 5%. In addition, the IC50 with HT‐29 [2] was more than 75 µM; with EA.hy926 [6] it was more than 75 µM; with HT‐29 [7], 37.7 ± 1.3 µM; in the data set on HepG2 [8] it was 28.3 ± 4.7 µM; in the data set on HepG2 [10], 6.7 ± 0.4 µM; with Caco‐2 [11], 60.3 ± 3.5 µM. For the same compound, the IC50 in the data set on Caco‐2 [14] came to 58.7 ± 2 µM; in the data set with EA.hy926 [15], 38.8 ± 0.4 µM. The “antiproliferative activity / cell growth inhibition in words” value in [3] is on record as “comparable activity to the commercial doxorubicin drug”. Moreover, the “FRAP (Trolox equivalent per μM)” value in data set [4] was 0.15 Trolox equivalent per μM. In addition, the “FRAP (curcumin equivalent per μM)” value in data set [4] is 0.14 curcumin equivalent per μM. Also, in [12], the solubility at 90 min came out at 6.4 ± 0.2 µM (≈ 2.36 µg/mL). This compound registered a solubility at 24 h in [12] of 7 ± 0.2 µM (≈ 2.59 µg/mL).
